Measured values from ChEMBL document CHEMBL4400518, “Synthesis, antimicrobial and cytotoxic activities, and molecular docking studies of N-arylsulfonylindoles containing an aminoguanidine, a semicarbazide, and a thiosemicarbazide moiety” (Eur J Med Chem, 2019).
In brackets after ≈: the same amount, converted by molar mass.

Columns and labels:
[1] = Selectivity index, ratio of IC50 for HEK293T cells to MIC for Bacillus subtilis CMCC 63501; format: toxicity; conditions: human, read-out: Selectivity Index
[2] = Selectivity index, ratio of IC50 for HEK293T cells to MIC for Streptococcus pyogenes CMCC 32067; format: toxicity; conditions: human, read-out: Selectivity Index
[3] = Selectivity index, ratio of IC50 for HEK293T cells to MIC for multidrug-resistant Escherichia coli ATCC BAA-196; format: toxicity; conditions: human, read-out: Selectivity Index
[4] = test system: Escherichia coli; assay: Antibacterial activity against Escherichia coli CMCC 25922 measured after 24 hrs by ELISA; format: functional; conditions: CMCC 25922, 24 h
Procedure, shortened: (§1)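 Broth microdilution MIC. Mid-log bacteria in MHB or TSB diluted 1000-fold, inoculated at 10^5 CFU/mL. Compounds added from DMSO stocks; final DMSO at most 0.05%. Incubation 24 h at 37 °C. Growth read as absorbance at 630 nm. MIC taken as the lowest concentration giving complete growth inhibition. Three independent experiments.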

[5] = test system: Bacillus subtilis; assay: Antibacterial activity against Bacillus subtilis CMCC 63501 measured after 24 hrs by ELISA; format: functional; conditions: CMCC 63501, 24 h; procedure, shortened: as §1
[6] = Selectivity index, ratio of IC50 for HEK293T cells to MIC for Escherichia coli CMCC 44568; format: toxicity; conditions: human, read-out: Selectivity Index
[7] = Selectivity index, ratio of IC50 for HEK293T cells to MIC for Streptococcus pneumoniae CMCC 31968; format: toxicity; conditions: human, read-out: Selectivity Index
[8] = Cytotoxicity against human A590 cells measured after 48 hrs by CCK8 assay; format: functional, cell-based
Procedure, shortened: (§2)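 Cells kept in DMEM with 10% FBS and penicillin-streptomycin at 37 °C, 5% CO2. About 1×10^4 cells per well attached for 24 h, then exposed for 48 h to 0.3, 1, 3, 10, 30 and 100 µmol/L of compound, in triplicate wells. CCK-8 added for 3 h, OD read at 450 nm. IC50 is the concentration inhibiting growth by 50%.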

[9] = test system: Pseudomonas aeruginosa; assay: Antibacterial activity against Pseudomonas aeruginosa CMCC 27853 measured after 24 hrs by ELISA; format: functional; conditions: CMCC 27853, 24 h; procedure, shortened: as §1
[10] = test system: Streptococcus pneumoniae; assay: Antibacterial activity against Streptococcus pneumoniae CMCC 31968 measured after 24 hrs by ELISA; format: functional; conditions: CMCC 31968, 24 h
[11] = test system: Pseudomonas aeruginosa; assay: Antibacterial activity against multidrug-resistant Pseudomonas aeruginosa ATCC BAA-2111 measured after 24 hrs by ELISA; format: functional; conditions: ATCC BAA-2111, 24 h
Procedure, shortened: (§3)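 Broth serial dilution MIC. Mid-log bacteria in Mueller-Hinton or Tryptone Soya broth, diluted 1000-fold and inoculated at 10^5 CFU/mL. Compounds from DMSO stock, final DMSO ≤0.05%. Incubated 24 h at 37 °C; growth read as absorbance at 630 nm. MIC is the lowest concentration giving complete growth inhibition. Three independent experiments.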

[12] = test system: Streptococcus pyogenes; assay: Antibacterial activity against Streptococcus pyogenes CMCC 32067 measured after 24 hrs by ELISA; format: functional; conditions: CMCC 32067, 24 h; procedure, shortened: as §1
[13] = Selectivity index, ratio of IC50 for HEK293T cells to MIC for methicillin-resistant Staphylococcus aureus ATCC 43300; format: toxicity; conditions: human, read-out: Selectivity Index
[14] = Selectivity index, ratio of IC50 for HEK293T cells to MIC for Staphylococcus aureus CMCC 25923; format: toxicity; conditions: human, read-out: Selectivity Index
[15] = test system: Escherichia coli; assay: Antibacterial activity against Escherichia coli CMCC 44568 measured after 24 hrs by ELISA; format: functional; conditions: CMCC 44568, 24 h; procedure, shortened: as §1
[16] = Selectivity index, ratio of IC50 for HEK293T cells to MIC for multidrug-resistant Pseudomonas aeruginosa ATCC BAA-2111; format: toxicity; conditions: human, read-out: Selectivity Index
[17] = Selectivity index, ratio of IC50 for HEK293T cells to MIC for methicillin-resistant Staphylococcus aureus ATCC 33591; format: toxicity; conditions: human, read-out: Selectivity Index
[18] = Selectivity index, ratio of IC50 for HEK293T cells to MIC for Staphylococcus aureus CMCC(B) 26003; format: toxicity; conditions: human, read-out: Selectivity Index
[19] = Selectivity index, ratio of IC50 for HEK293T cells to MIC for Enterococcus faecalis CMCC 29212; format: toxicity; conditions: human, read-out: Selectivity Index
[20] = Selectivity index, ratio of IC50 for HEK293T cells to MIC for Pseudomonas aeruginosa CMCC 27853; format: toxicity; conditions: human, read-out: Selectivity Index
[21] = Selectivity index, ratio of IC50 for HEK293T cells to MIC for Escherichia coli CMCC 25922; format: toxicity; conditions: human, read-out: Selectivity Index
[22] = test system: Staphylococcus aureus; assay: Antibacterial activity against Staphylococcus aureus CMCC 25923 measured after 24 hrs by ELISA; format: functional; conditions: CMCC 25923, 24 h; procedure, shortened: as §1
[23] = test system: SGC-7901; assay: Cytotoxicity against human SGC7901 cells measured after 48 hrs by CCK8 assay; format: functional, cell-based; conditions: SGC-7901, 48 h; procedure, shortened: as §2
[24] = test system: Staphylococcus aureus; assay: Antibacterial activity against Staphylococcus aureus CMCC(B) 26003 measured after 24 hrs by ELISA; format: functional; conditions: CMCC(B) 26003, 24 h; procedure, shortened: as §1
[25] = test system: Staphylococcus aureus; assay: Antibacterial activity against methicillin-resistant Staphylococcus aureus ATCC 33591 measured after 24 hrs by ELISA; format: functional; conditions: ATCC 33591, 24 h; procedure, shortened: as §3
[26] = test system: Staphylococcus aureus; assay: Antibacterial activity against methicillin-resistant Staphylococcus aureus ATCC 43300 measured after 24 hrs by ELISA; format: functional; conditions: ATCC 43300, 24 h; procedure, shortened: as §3
[27] = test system: HEK-293T; assay: Cytotoxicity against HEK293T cells measured after 48 hrs by CCK8 assay; format: cell-based; conditions: Homo sapiens; procedure, shortened: as §2
[28] = test system: Enterococcus faecalis; assay: Antibacterial activity against Enterococcus faecalis CMCC 29212 measured after 24 hrs by ELISA; format: functional; conditions: CMCC 29212, 24 h; procedure, shortened: as §1
[29] = test system: Escherichia coli; assay: Antibacterial activity against multidrug-resistant Escherichia coli ATCC BAA-196 measured after 24 hrs by ELISA; format: functional; conditions: ATCC BAA-196, 24 h; procedure, shortened: as §3
[30] = Selectivity index, ratio of IC50 for HEK293T cells to MIC for Pseudomonas aeruginosa CMCC 10104; format: toxicity; conditions: human, read-out: Selectivity Index
[31] = test system: Pseudomonas aeruginosa; assay: Antibacterial activity against Pseudomonas aeruginosa CMCC 10104 measured after 24 hrs by ELISA; format: functional; conditions: CMCC 10104, 24 h; procedure, shortened: as §1
[32] = test system: Staphylococcus aureus; assay: Antibacterial activity against Staphylococcus aureus CMCC 25923 assessed as ratio of MIC after and before 16 passages at sub-MIC; format: functional
Procedure, shortened: (§4)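 Resistance by serial passage. After an initial broth-dilution MIC, bacteria grown at MIC/2 were transferred to a fresh MIC assay every 22 h incubation, repeatedly. Norfloxacin was the comparator antibiotic. MIC was tracked against passage day.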

[33] = test system: Escherichia coli; assay: Antibacterial activity against Escherichia coli CMCC 44568 assessed as ratio of MIC after and before 16 passages at sub-MIC; format: functional; procedure, shortened: as §4

SMILES	selectivity ratio [1]	selectivity ratio [2]	selectivity ratio [3]	MIC [4]	MIC [5]	selectivity ratio [6]	selectivity ratio [7]	IC50 [8]	MIC [9]	MIC [10]	MIC [11]	MIC [12]	selectivity ratio [13]	selectivity ratio [14]	MIC [15]	selectivity ratio [16]	selectivity ratio [17]	selectivity ratio [18]	selectivity ratio [19]	selectivity ratio [20]	other results
CC/C(=N/NC(=N)N)c1cn(S(=O)(=O)c2ccc(C)cc2)c2ccc(Br)cc12	26.6	0.42	6.64	34.7 µM (≈ 16 µg/mL)	2.17 µM (≈ 1 µg/mL)	13.3	53.4	2.33 µM	> 278 µM	1.08 µM (≈ 0.499 µg/mL)	> 69.4 µM	139 µM (≈ 64.2 µg/mL)	26.6	13.3	4.34 µM (≈ 2.01 µg/mL)	< 0.83	26.6	13.3	13.3	< 0.21	selectivity ratio [21]: 1.66; MIC [22]: 2.17 µM (≈ 1 µg/mL); IC50 [23]: 3.92 µM; MIC [24]: 4.34 µM (≈ 2.01 µg/mL); MIC [25]: 2.17 µM (≈ 1 µg/mL); MIC [26]: 2.17 µM (≈ 1 µg/mL); IC50 [27]: 57.6 µM; MIC [28]: 4.34 µM (≈ 2.01 µg/mL); MIC [29]: 8.68 µM (≈ 4.01 µg/mL); selectivity ratio [30]: < 0.21; MIC [31]: > 278 µM
C/C(=N/NC(=N)N)c1cn(S(=O)(=O)c2ccc(C)cc2)c2ccc(Br)cc12	12.6	0.2	101	286 µM (≈ 128 µg/mL)	4.47 µM (≈ 2 µg/mL)	50.4	25.2	4.44 µM	> 286 µM	2.24 µM (≈ 1 µg/mL)	> 71.6 µM	286 µM (≈ 128 µg/mL)	50.4	25.2	1.12 µM (≈ 0.502 µg/mL)	< 0.79	25.2	12.6	6.31	< 0.2	Ratio [32]: 0; Ratio [33]: 0; selectivity ratio [21]: 0.2; MIC [22]: 2.24 µM (≈ 1 µg/mL); IC50 [23]: 1.51 µM; MIC [24]: 4.47 µM (≈ 2 µg/mL); MIC [25]: 2.24 µM (≈ 1 µg/mL); MIC [26]: 1.12 µM (≈ 0.502 µg/mL); IC50 [27]: 56.4 µM; MIC [28]: 8.94 µM (≈ 4.01 µg/mL); MIC [29]: 0.56 µM (≈ 0.251 µg/mL); selectivity ratio [30]: < 0.2; MIC [31]: > 286 µM
N=C(N)N/N=C\c1cn(S(=O)(=O)c2ccccc2)c2ccc(Br)cc12	15	0.23	30	9.55 µM (≈ 4.01 µg/mL)	4.77 µM (≈ 2 µg/mL)	60.2	< 0.23	14.7 µM	> 305 µM	> 305 µM	> 76.4 µM	305 µM (≈ 128 µg/mL)	30	30.2	1.19 µM (≈ 0.5 µg/mL)	< 0.94	30	0.47	3.75	< 0.23	selectivity ratio [21]: 7.5; MIC [22]: 2.37 µM (≈ 0.996 µg/mL); IC50 [23]: 3.06 µM; MIC [24]: 153 µM (≈ 64.2 µg/mL); MIC [25]: 2.39 µM (≈ 1 µg/mL); MIC [26]: 2.39 µM (≈ 1 µg/mL); IC50 [27]: 71.6 µM; MIC [28]: 19.1 µM (≈ 8.02 µg/mL); MIC [29]: 2.39 µM (≈ 1 µg/mL); selectivity ratio [30]: 7.5; MIC [31]: 9.55 µM (≈ 4.01 µg/mL)
